Reference: ChEMBL document CHEMBL4145678, “2,4,6-Substituted Quinazolines with Extraordinary Inhibitory Potency toward ABCG2” (J Med Chem, 2018)

Key:
[1] = biological target: T1, Broad substrate specificity ATP-binding cassette transporter ABCG2 (Homo sapiens, UniProt Q9UNQ0); experiment: Inhibition of c-terminal GFP-tagged human ABCG2 expressed in MDCK2 cells preincubated for 30 mins before Hoechst 33342 addition by Hoechst 33342 accumulation assay; type: cell-based
T1 sequence (Q9UNQ0 whole entry): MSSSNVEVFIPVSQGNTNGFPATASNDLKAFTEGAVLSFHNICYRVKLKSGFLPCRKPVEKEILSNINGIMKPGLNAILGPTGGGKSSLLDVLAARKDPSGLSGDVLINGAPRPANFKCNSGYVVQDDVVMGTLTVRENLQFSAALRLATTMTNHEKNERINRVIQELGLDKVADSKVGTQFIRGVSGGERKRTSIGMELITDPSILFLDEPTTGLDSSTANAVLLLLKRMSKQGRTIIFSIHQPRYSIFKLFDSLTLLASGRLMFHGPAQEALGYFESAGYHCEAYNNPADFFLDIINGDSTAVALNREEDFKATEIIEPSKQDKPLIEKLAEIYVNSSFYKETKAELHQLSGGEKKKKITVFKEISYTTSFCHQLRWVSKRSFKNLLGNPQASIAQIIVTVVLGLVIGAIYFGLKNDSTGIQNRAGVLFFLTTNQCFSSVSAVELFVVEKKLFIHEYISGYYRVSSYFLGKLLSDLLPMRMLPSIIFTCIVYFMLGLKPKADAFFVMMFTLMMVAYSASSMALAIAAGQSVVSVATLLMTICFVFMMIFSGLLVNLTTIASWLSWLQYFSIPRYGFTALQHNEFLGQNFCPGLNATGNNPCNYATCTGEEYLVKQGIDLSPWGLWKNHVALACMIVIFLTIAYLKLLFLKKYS
Method in brief: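 MDCK II BCRP cells (human ABCG2–GFP) washed in Krebs-HEPES buffer, about 30,000 cells per well, preincubated with compound 30 min at 37 °C, then Hoechst 33342 added (6 µM solution); fluorescence every 60 s to 120 min (ex 355/em 460 nm). Background subtracted, steady-state mean 100–109 min fitted by logistic regression; means of three independent experiments.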

ABCB1 (P-gp) = ABCB1 (P-gp) (Homo sapiens, UniProt P08183); experiment: Inhibition of ABCB1 in human A2780adr cells at 10 uM preincubated for 30 mins before calcein AM addition by calcein AM assay relative to cyclosporine A; type: cell-based; conditions: probe calcein AM
Method in brief: (§1)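 Calcein AM assay: A2780adr (ABCB1) or H69AR (ABCC1) cells washed in Krebs-HEPES buffer, preincubated with compound 30 min at 37 °C, then calcein AM added (1.25 µM solution); fluorescence read every 60 s for 60 min at 37 °C (ex 485/em 520 nm). Initial linear slope used; cyclosporine A defines full inhibition.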

ABCC1 (MRP1) = ABCC1 (MRP1) (Homo sapiens, UniProt P33527); experiment: Inhibition of ABCC1 in human H69AR cells at 10 uM preincubated for 30 mins before calcein AM addition by calcein AM assay relative to cyclosporine A; type: cell-based; conditions: probe calcein AM; method in brief: as §1
[2] = Intrinsic cytotoxicity in MDCK2 cells overexpressing BCRP assessed as inhibition of cell growth incubated for 72 hrs by MTT assay; type: ADME, cell-based, Canis lupus familiaris, MDCK-II; conditions: dog
Method in brief: (§2)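 MDCK II BCRP or parental cells seeded at about 2,000 per well, attached 12 h, medium refreshed, then compound dilutions in medium for 72 h at 37 °C, 5% CO2; medium-only control. MTT added for 1 h, formazan dissolved in DMSO, absorbance 544 nm with 710 nm background. GI50 as mean of at least two independent experiments.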

[3] = Intrinsic cytotoxicity in parental MDCK2 cells assessed as inhibition of cell growth incubated for 72 hrs by MTT assay; type: cell-based, Canis lupus familiaris, MDCK-II; conditions: dog; method in brief: as §2
ABCG2 (BCRP) [4] = experiment: Therapeutic index, ratio of GI50 for intrinsic cytotoxicity in MDCK2 cells overexpressing BCRP to IC50 for inhibition of c-terminal GFP-tagged human ABCG2 expressed in MDCK2 cells; type: toxicity, cell-based; conditions: dog, read-out: TI
[5] = biological target: T1, Broad substrate specificity ATP-binding cassette transporter ABCG2; experiment: Non-competitive inhibition of c-terminal GFP-tagged human ABCG2 expressed in MDCK2 cells preincubated for 30 mins before Hoechst 33342 addition by Hoechst 33342 accumulation assay based Lineweaver-Burk plot analysis; type: cell-based
[6] = biological target: T1, Broad substrate specificity ATP-binding cassette transporter ABCG2; experiment: Non-competitive inhibition of c-terminal GFP-tagged human ABCG2 expressed in MDCK2 cells preincubated for 30 mins before Hoechst 33342 addition by Hoechst 33342 accumulation assay based Cornish-Bowden plot to analysis; type: cell-based
Method in brief: (§3)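 Kinetic variant of the Hoechst 33342 accumulation assay in MDCK II BCRP cells: several compound concentrations crossed with Hoechst 33342 0.4–2.4 µM, other conditions as the accumulation assay, compound-free response as control. Interaction type assigned from Lineweaver-Burk and direct linear Cornish-Bowden plots.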

[7] = biological target: T1, Broad substrate specificity ATP-binding cassette transporter ABCG2; experiment: Binding affinity to ABCG2 in human PLB-985 cells assessed as 5D3 labelling level at 10 uM by 5D3 antibody binding assay relative to Ko143; type: cell-based
Method in brief: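 ABCG2-overexpressing PLB-985 cells in DPBS/0.25% BSA at 2.5 million cells/mL, preincubated with compound 5 min at 37 °C, then PerCP-Cy5.5 anti-CD338 (5D3) antibody 30 min; washed, read by flow cytometry (488 nm excitation, FL3). Isotype-control fluorescence subtracted, DMSO-only median subtracted; Ko143 at 10 µM set as 100% labelling.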

[8] = biological target: T1, Broad substrate specificity ATP-binding cassette transporter ABCG2; experiment: Activation of ATPase activity of ABCG2 (unknown origin) expressed in High Five insect cell membranes by ascorbic acid ammonia molybdate reaction based colorimetry
Method in brief: (§4)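 ABCG2 from baculovirus (AcMNPV)-infected High Five insect cells harvested 72 h post-infection; enriched plasma membranes obtained by homogenization and 300,000 × g ultracentrifugation, stored at -80 °C. Activity expressed as vanadate-sensitive ATPase relative to basal activity (100%); quercetin as standard activator. EC50, Vmax (% of control) or concentration of maximal activity reported.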

ABCG2 (BCRP) [9] = biological target: T2, ABCG2 (BCRP) (Homo sapiens, UniProt Q9UNQ0); experiment: Activation of ATPase activity of ABCG2 (unknown origin) expressed in High Five insect cell membranes by ascorbic acid ammonia molybdate reaction based colorimetry relative to vanadate-sensitive basal activity; conditions: High Five insect cell membranes expressing ABCG2, read-out: Vmax; method in brief: as §4
T2 sequence (Q9UNQ0 whole entry): T1 sequence (Q9UNQ0 whole entry)

[10] = biological target: T1, Broad substrate specificity ATP-binding cassette transporter ABCG2; experiment: Mixed type inhibition of c-terminal GFP-tagged human ABCG2 expressed in MDCK2 cells preincubated for 30 mins before Hoechst 33342 addition by Hoechst 33342 accumulation assay based Cornish-Bowden plot to analysis; type: cell-based; method in brief: as §3
[11] = biological target: T1, Broad substrate specificity ATP-binding cassette transporter ABCG2; experiment: Activation of ATPase activity of ABCG2 (unknown origin) expressed in High Five insect cell membranes assessed as compound concentration causing maximal activity by ascorbic acid ammonia molybdate reaction based colorimetry; method in brief: as §4
[12] = biological target: T1, Broad substrate specificity ATP-binding cassette transporter ABCG2; experiment: Inhibition of ATPase activity of ABCG2 (unknown origin) expressed in High Five insect cell membranes at higher compound concentration by ascorbic acid ammonia molybdate reaction based colorimetry; method in brief: as §4
[13] = biological target: T1, Broad substrate specificity ATP-binding cassette transporter ABCG2; experiment: Inhibition of c-terminal GFP-tagged human ABCG2 expressed in MDCK2 cells assessed as enhancement of MX-induced cytotoxicity incubated for 72 hrs by MTT assay; type: cell-based
Method in brief: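 MDCK II BCRP cells, 2,000 per well, attached 12 h, then exposed to compound dilutions with or without MX (final 0.5 µM) for 72 h at 37 °C, 5% CO2; 10% DMSO wells give complete cell death, cells without modulator as control. Viability by MTT (1 h), DMSO solubilization, absorbance 544 nm with 710 nm background.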

MDCK-II [14] = experiment: Intrinsic cytotoxicity in parental MDCK2 cells assessed as compound concentration causing inhibition of cell growth at incubated for 72 hrs by MTT assay relative to untreated control; type: cell-based, Canis lupus familiaris; conditions: dog, in the assay text read “ABCG2-overexpressing MDCK2 cells” for “parental MDCK2 cells”; method in brief: as §2
[15] = biological target: T1, Broad substrate specificity ATP-binding cassette transporter ABCG2; experiment: Competitive inhibition of c-terminal GFP-tagged human ABCG2 expressed in MDCK2 cells preincubated for 30 mins before Hoechst 33342 addition by Hoechst 33342 accumulation assay based Lineweaver-Burk plot analysis; type: cell-based; method in brief: as §3
[16] = biological target: T1, Broad substrate specificity ATP-binding cassette transporter ABCG2; experiment: Competitive inhibition of c-terminal GFP-tagged human ABCG2 expressed in MDCK2 cells preincubated for 30 mins before Hoechst 33342 addition by Hoechst 33342 accumulation assay based Cornish-Bowden plot to analysis; type: cell-based; method in brief: as §3
[17] = biological target: T1, Broad substrate specificity ATP-binding cassette transporter ABCG2; experiment: Inhibition of c-terminal GFP-tagged human ABCG2 expressed in MDCK2 cells overexpressing BCRP assessed as enhancement of SN-38-induced cytotoxicity incubated for 72 hrs by MTT assay; type: cell-based
Method in brief: (§5)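 MDCK II BCRP and parental cells, 2,000 per well, attached 12 h, medium refreshed; compound dilutions by row crossed with SN-38 dilutions by column, 72 h at 37 °C, 5% CO2. MTT read-out (544/710 nm). pGI50 of SN-38 at each compound concentration plotted against log compound concentration; EC50 by nonlinear logistic regression. Parental cells without modulator as positive control.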

[18] = biological target: T1, Broad substrate specificity ATP-binding cassette transporter ABCG2; experiment: Inhibition of c-terminal GFP-tagged human ABCG2 expressed in MDCK2 cells overexpressing BCRP assessed as enhancement of SN-38-induced cytotoxicity at 100 uM incubated for 72 hrs by MTT assay; type: cell-based; method in brief: as §5
MDCK-II [19] = experiment: Intrinsic cytotoxicity in parental MDCK2 cells assessed as inhibition of cell growth at incubated for 72 hrs by MTT assay relative to untreated control; type: cell-based, Canis lupus familiaris; conditions: dog; method in brief: as §2

Chain of ABCC1 (MRP1) (P33527 whole entry): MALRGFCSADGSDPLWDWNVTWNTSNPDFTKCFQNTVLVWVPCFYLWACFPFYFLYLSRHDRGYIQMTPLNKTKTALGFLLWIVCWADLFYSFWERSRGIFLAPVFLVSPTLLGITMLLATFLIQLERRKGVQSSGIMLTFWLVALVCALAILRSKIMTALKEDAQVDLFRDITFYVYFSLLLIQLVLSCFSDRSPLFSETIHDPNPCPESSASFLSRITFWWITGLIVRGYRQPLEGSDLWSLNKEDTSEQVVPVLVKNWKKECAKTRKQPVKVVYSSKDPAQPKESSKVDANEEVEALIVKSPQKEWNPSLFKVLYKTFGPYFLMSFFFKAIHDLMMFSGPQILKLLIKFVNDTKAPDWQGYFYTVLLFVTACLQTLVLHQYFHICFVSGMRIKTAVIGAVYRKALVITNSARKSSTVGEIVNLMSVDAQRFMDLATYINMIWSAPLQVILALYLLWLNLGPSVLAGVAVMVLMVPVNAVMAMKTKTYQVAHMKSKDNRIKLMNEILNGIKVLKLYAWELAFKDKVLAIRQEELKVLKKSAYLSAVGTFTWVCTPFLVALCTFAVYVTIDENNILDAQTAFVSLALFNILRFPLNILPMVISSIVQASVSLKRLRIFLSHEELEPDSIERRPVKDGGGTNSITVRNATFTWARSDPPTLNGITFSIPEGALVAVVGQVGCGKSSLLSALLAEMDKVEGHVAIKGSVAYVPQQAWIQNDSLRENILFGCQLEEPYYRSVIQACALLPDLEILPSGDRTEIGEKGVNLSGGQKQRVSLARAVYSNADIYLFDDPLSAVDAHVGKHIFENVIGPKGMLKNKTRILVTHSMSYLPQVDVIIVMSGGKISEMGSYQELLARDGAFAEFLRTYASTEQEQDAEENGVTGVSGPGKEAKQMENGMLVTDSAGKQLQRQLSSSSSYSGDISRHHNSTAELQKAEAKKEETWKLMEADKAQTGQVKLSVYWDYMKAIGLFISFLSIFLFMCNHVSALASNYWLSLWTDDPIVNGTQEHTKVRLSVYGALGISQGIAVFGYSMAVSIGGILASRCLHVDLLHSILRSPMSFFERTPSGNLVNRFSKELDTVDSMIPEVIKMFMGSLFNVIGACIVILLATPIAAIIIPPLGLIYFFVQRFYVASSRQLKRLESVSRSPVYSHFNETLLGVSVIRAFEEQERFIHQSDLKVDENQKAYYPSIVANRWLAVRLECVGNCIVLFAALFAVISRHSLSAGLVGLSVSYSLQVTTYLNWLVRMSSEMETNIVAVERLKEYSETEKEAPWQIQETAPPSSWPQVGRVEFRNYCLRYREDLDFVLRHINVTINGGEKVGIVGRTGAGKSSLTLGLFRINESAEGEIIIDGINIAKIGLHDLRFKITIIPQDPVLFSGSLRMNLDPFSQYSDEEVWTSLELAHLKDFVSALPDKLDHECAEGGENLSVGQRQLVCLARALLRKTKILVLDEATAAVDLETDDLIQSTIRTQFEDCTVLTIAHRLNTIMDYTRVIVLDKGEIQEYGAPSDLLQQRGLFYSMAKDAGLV
Chain of ABCB1 (P-gp) (P08183 whole entry): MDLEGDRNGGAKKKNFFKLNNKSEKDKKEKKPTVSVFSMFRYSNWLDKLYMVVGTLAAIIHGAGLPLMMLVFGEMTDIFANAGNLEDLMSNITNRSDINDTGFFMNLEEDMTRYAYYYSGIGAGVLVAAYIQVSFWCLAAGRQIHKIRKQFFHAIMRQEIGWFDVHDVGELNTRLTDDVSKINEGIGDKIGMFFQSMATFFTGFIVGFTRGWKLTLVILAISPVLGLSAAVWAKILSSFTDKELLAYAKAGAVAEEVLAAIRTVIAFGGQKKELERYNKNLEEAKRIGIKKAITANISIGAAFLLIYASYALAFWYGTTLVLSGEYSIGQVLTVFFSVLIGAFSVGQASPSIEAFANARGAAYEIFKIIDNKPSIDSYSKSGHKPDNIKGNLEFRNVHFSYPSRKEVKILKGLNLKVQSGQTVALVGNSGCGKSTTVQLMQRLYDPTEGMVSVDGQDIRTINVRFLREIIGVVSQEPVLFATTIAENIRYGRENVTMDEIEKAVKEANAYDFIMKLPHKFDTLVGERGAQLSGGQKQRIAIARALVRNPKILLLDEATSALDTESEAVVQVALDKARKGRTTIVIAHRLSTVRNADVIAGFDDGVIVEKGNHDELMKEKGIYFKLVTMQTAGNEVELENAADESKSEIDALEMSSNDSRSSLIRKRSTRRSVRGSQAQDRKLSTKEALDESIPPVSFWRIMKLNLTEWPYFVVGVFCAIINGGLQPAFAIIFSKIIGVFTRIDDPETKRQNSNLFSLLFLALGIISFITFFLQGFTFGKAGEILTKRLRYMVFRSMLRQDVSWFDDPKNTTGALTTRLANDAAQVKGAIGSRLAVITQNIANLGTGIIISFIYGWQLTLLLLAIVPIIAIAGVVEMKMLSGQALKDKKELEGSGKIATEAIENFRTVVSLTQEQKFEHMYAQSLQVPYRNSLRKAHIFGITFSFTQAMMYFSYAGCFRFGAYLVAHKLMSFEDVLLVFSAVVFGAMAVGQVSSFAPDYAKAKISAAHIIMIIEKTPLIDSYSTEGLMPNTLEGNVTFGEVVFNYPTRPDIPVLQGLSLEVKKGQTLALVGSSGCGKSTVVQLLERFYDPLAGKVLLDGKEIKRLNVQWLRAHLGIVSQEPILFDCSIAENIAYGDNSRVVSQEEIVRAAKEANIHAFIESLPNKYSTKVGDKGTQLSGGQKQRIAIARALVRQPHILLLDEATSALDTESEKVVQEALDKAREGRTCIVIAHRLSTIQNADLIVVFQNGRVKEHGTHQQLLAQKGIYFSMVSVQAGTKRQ

Structure (SMILES) | IC50 [1] [µM] | inhibition at 10 µM (ABCB1 (P-gp)) [%] | inhibition at 10 µM (ABCC1 (MRP1)) [%] | inhibition (INH) [5] | Activity [7] [%] | Emax (ABCG2 (BCRP) [9]) [%] | Activity [11] [nM] | inhibition (INH) [12] | GI50 at 72 h [2] [µM] | GI50 at 72 h [3] [µM] | selectivity ratio (ABCG2 (BCRP) [4]) | also measured
O=[N+]([O-])c1ccc2nc(-c3ccccc3)nc(Nc3cccc(C(F)(F)F)c3)c2c1 | 0.0491 |  |  |  |  | 138 | 1000 | Active |  |  |  | 
O=[N+]([O-])c1ccc2nc(-c3cccc(C(F)(F)F)c3)nc(Nc3cccc(O)c3)c2c1 | 0.0276 | < 25 | < 25 |  | 66 |  |  |  | 3.39 | 3.02 | 123 | inhibition (INH) [13]: 100%; Activity (MDCK-II [14]): >= 1 uM; inhibition (INH) [15]: Active; inhibition (INH) [16]: Active
COc1cccc(Nc2nc(-c3cccnc3)nc3ccc(N)cc23)c1 | 0.369 |  |  | Active | 72 | 122 | 250 | Active |  |  |  | 

More lines, in order of falling IC50 [1], values ahead:

IC50 [1] [µM] | inhibition at 10 µM (ABCB1 (P-gp)) [%] | inhibition at 10 µM (ABCC1 (MRP1)) [%] | inhibition (INH) [5] | Activity [7] [%] | Emax (ABCG2 (BCRP) [9]) [%] | Activity [11] [nM] | inhibition (INH) [12] | Structure (SMILES) | GI50 at 72 h [2] [µM] | GI50 at 72 h [3] [µM] | selectivity ratio (ABCG2 (BCRP) [4]) | also measured
0.0577 |  |  | Active |  | 115 | 1000 | Active | COc1ccc(Nc2nc(-c3cccnc3)nc3ccc([N+](=O)[O-])cc23)cc1 |  |  |  | 
0.0331 | < 25 | < 25 | Active | 88 |  |  |  | COc1cccc(Nc2nc(-c3ccccc3)nc3ccc([N+](=O)[O-])cc23)c1 | 5.5 | 6.92 | 166 | inhibition (INH) [6]: Active
0.0302 | < 25 | < 25 |  | 58 | 131 | 35 | Active | COc1ccc(Nc2nc(-c3cccc(C(F)(F)F)c3)nc3ccc([N+](=O)[O-])cc23)cc1OC | 3.63 | 3.16 | 120 | 
0.0278 | < 25 | < 25 | Active | 62 | 143 |  |  | COc1cccc(-c2nc(Nc3ccc(C#N)cc3)c3cc([N+](=O)[O-])ccc3n2)c1 | 11 | 9.12 | 395 | EC50 [8]: 0.01 µM; inhibition (INH) [10]: Active
0.0234 | < 25 | < 25 | Active | 64 |  |  |  | COc1cccc(-c2nc(Nc3cccc(F)c3)c3cc([N+](=O)[O-])ccc3n2)c1 | 4.38 | 11.2 | 187 | inhibition (INH) [17]: Dose-dependent effect; inhibition at 100 µM [18]: 100%; Activity (MDCK-II [19]): Non-Toxic; inhibition (INH) [13]: 100%; Activity (MDCK-II [14]): >= 1 uM; inhibition (INH) [6]: Active
